bCat nuc transl: beta-catenin nuclear translocation modulation; HeLa beta-catenin nuclear translocation, immunofluorescence imaging; nuclear translocation activity, % at 5 µM; 190,000 tested, 0.3% active;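 active = nuclear translocation activity above 50% at 5 µM, with a well cell count of 50 or more; inconclusive = wells under 50 cells across six images, flagged as toxic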;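 note: per-cell ratio of nuclear to cytoplasmic median beta-catenin stain intensity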
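Test system: human HeLa cells, endogenous beta-catenin. Times: 24 h compound exposure, 37°C. Measured by: beta-catenin immunofluorescence imaging with DAPI.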
Dynein transport: dynein cargo transport inhibition; 3617.4 mouse cells, GR-EGFP nuclear translocation imaging; test concentration mostly 20 µM; stimulated with dexamethasone, 1 µM; active compounds read low; z-score, hits read low; 220,000 tested, 0.47% active;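 active = plate z-score of nuclear minus cytoplasmic receptor signal below a set negative limit, without overly bright fluorescence or cell loss, cut at about -3.5 in these data, passing the limit was not always enough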;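 note: z-score of nuclear minus cytoplasmic ring GR-EGFP intensity difference per well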
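Buffer or medium: tet-free, stripped-serum medium; Also added: dexamethasone, 1.0 µM final; Technique: high-content fluorescence imaging after fixation; Times: 48 h induction, 1 h compound, 30 min dex at 37 °C; Read-out: per-cell GR-EGFP intensity, nucleus versus surrounding cytoplasmic ring, well-averaged.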
Insulin prom up: MIN6 insulin promoter up-regulation; MIN6 insulin promoter-GFP reporter, high-content imaging; active compounds read high; z-score at 5 µM; 190,000 tested, 0.3% active; AID 1625;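 active = z-score above 3 at 5 µM with at least 500 cells counted in the well; inconclusive = wells under 500 cells, flagged as cytotoxic or low count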
Autophagy HCS: alters autophagy in cells; MEF GFP-LC3 puncta imaging; test concentration mostly 10 µM; calls only at 10 µM (by protocol); 190,000 tested, 0.98% active; AID 463193;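 active = percentage of spot-positive cells more than 3 SD above its plate mean, without a fluorescence outlier flag or 80% toxicity; inconclusive = no clear call, values can overlap the other calls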
MT stabilize HCS: microtubule stabilization, imaging screen; % tubulin-high responders, % at 10 µM; HeLa tubulin immunostaining HCS, 24 h; share of cells brighter than vehicle mean+2SD; 200,000 tested, 0.83% active;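 active = plate Z-score above 3 for both tubulin-high and condensed-nucleus cell shares, with cell loss under 80%, at 10 µM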;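 note: anti alpha tubulin signal scored within the nucleus-defined area of each cell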
A number is an active result; – = inactive; ? = inconclusive; · = no result given; + = active, no number. Shown are actives, neighbours in structure and some others; about 2.3% of the full set was active somewhere.

SMILES	bCat nuc transl	Dynein transport	Insulin prom up	Autophagy HCS	MT stabilize HCS
CC(=O)c1cc(C(=O)N2CCc3c([nH]c4ccccc34)C2C2CCCCC2)[nH]n1 (centres undefined)	–	–	–	–	–
Cc1cccc2sc(NC(=O)C3CCCN(S(=O)(=O)c4cccc5nonc45)C3)nc12 (centres undefined)	–	–	6.61	+	–
C(=N\N1CCN(Cc2cccc3ccccc23)CC1)/c1ccco1	·	–	–	+	–
CC(C)NC(=O)/C(C#N)=C\c1ccc(N(C)C)o1	–	–	11.5	–	–
O=C(Nc1ccc(N2CCN(c3ccc(O)cc3)CC2)cc1)Oc1ccccc1	–	–	–	–	17.9
N/C(=N\OC(=O)C1CCCCC1)c1cccc([N+](=O)[O-])c1	–	–	3	–	–
COc1cc2cc(C)c3nnc(SCC(=O)Nc4cc(C)on4)n3c2cc1OC	–	–	5.98	–	–
O=C(Nc1ccc(N2CCCC2)cc1)c1ccc([N+](=O)[O-])cc1Cl	–	–	–	–	–
O=C1CC(c2cccc(Br)c2)c2cc3c(cc2N1)CCC3 (centres undefined)	–	–	–	–	28.1
COc1ccccc1Oc1ccc2c(c1)C(=O)N(CC1CCCO1)C2=O (centres undefined)	–	–	–	·	·
Cc1c(NC(=O)CSc2nc(-c3ccco3)cc(C(F)(F)F)n2)c(=O)n(-c2ccccc2)n1C	–	–	–	–	–
Cc1ccc2c(c1)nnn2C1CCN(S(=O)(=O)c2ccc(C(=O)N3CC(C)CC(C)C3)cc2)CC1 (centres undefined)	–	–	–	–	19.7
Cc1cc(NC(=O)CSc2nnc3c(C)cc4c(C)ccc(C)c4n23)no1	94.1	–	–	–	57.0
Cc1ccc(NC(=S)N(Cc2cccc(Br)c2)CC2CCC(C(=O)O)CC2)cc1Cl (centres undefined)	–	–	–	–	–
CCc1nc(Sc2nnnn2-c2ccccc2)c2c3c(sc2n1)CCCC3	–	–	–	–	–
N#C/C(=C/c1ccc(N2CCOCC2)o1)c1nc2ccccc2[nH]1	–	–	·	?	–
O=C1NC(=O)/C(=C/c2cccc([N+](=O)[O-])c2)N1	–	–	–	·	·
COc1cccc(C2CC(c3c(F)cccc3Cl)n3nc(N)nc3N2)c1 (centres undefined)	–	–	–	+	–
Cc1cc(C(=O)Nc2c[nH]c(=O)[nH]c2=O)ccc1[N+](=O)[O-]	–	–	–	–	–
O=C(N/N=C/c1cccs1)c1cc(-c2cccc3ccccc23)n[nH]1	120.3	–	–	–	–
Cc1nn(-c2ccc([N+](=O)[O-])cc2)c2c1C(c1cccc(Br)c1)N1C(=N2)C(=O)Nc2ccccc21 (centres undefined)	–	–	–	+	–
Cc1ccccc1C(=O)c1c[nH]c(C(=O)N2CCN(c3ccccc3F)CC2)c1	–	–	–	–	–
Cn1nnnc1SCC(=O)N(C1CCCCC1)C1CCS(=O)(=O)C1 (centres undefined)	–	–	–	–	–
C=CCn1c(SCC(=O)N2CCOCC2)nc2sc3c(c2c1=O)CCCC3	·	–	–	+	–
COc1ccc(CN(Cc2cc3cccc(C)c3n3nnnc23)C(=O)N2CCOCC2)cc1	–	–	·	–	–
SMILES	bCat nuc transl	Dynein transport	Insulin prom up	Autophagy HCS	MT stabilize HCS
O=C(O)Cn1ncn(-c2ccc(OC(F)(F)F)cc2)c1=O	–	–	–	–	–
Cn1c(/C=C(\C#N)C(N)=S)ccc1-c1ccc(Br)cc1	–	–	–	–	–
CN(C)C(=O)c1cc(C(=O)c2ccccc2Cl)c[nH]1	–	–	–	–	–
O=C(NC1CCCC1)c1cnn2c(C(F)(F)F)cc(-c3ccc4c(c3)OCO4)nc12	·	–	·	+	–
Fc1ccc(C2C3=C(Nc4ncnn42)c2ccccc2OC3c2ccncc2)cc1 (centres undefined)	·	–	–	–	–
Cc1ccc(NC(=O)CSc2nc(-c3ccco3)cc(C(F)(F)F)n2)cc1C	–	–	·	–	49
Cc1nc2ccccc2n1CC(=O)OCC(=O)NC1CC1	–	–	–	+	–
O=C(CS(=O)(=O)c1ccccc1)Nc1ccc(Br)cn1	–	–	–	–	–
Cc1ccnc(NC(=O)CSc2cc(=O)n(C)c3ccccc23)c1	–	–	–	+	–
O=C(CC1C(=O)NCCN1C(=O)Nc1ccccc1)Nc1ccc(F)cc1 (centres undefined)	–	–	–	·	·
Cc1cc(S(=O)(=O)NC2CCCCC2)c(C)s1	–	–	3.5	–	–
CCN(CC)c1ccc(/C=N/N(c2ccccc2)c2ccccc2)c(O)c1	–	–	?	–	–
COCCN(C(=S)Nc1cc(C)cc(C)c1)C(C)c1ccco1 (centres undefined)	–	–	–	–	–
Oc1cc(NCc2cccnc2)ccc1-c1nc2ccccc2o1	–	–	–	+	–
COc1ccc(OC)c(C2=NOC(C(=O)NCc3ccco3)C2)c1 (centres undefined)	·	–	–	–	21.1
CSC1=NCCN1C(=O)C12CC3CC(CC(C3)C1)C2	–	–	–	–	–
Cc1cccc(-n2c(N)c(-c3nc4ccccc4n3C)c3nc4ccccc4nc32)c1	–	–	–	+	–
COc1cc(CNCCO)cc(Cl)c1OCc1ccc(Cl)cc1Cl	–	–	·	+	–
N#Cc1c(-c2ccccc2)cc(C2CC2)nc1SCC(=O)O	–	–	–	–	–
Cc1csc(NC(=O)CSc2nnc3c4ccccc4nc(C(C)(C)C)n23)n1	58	–	–	–	46
Cc1cc2oc(C(=O)Nc3ccc(S(N)(=O)=O)cc3)c(C)c2cc1Cl	–	–	–	–	–
COc1ccc(CN=Cc2c(O)[nH]c3ccccc23)cc1	–	–	–	–	–
Cc1cccc(-n2c(-c3ccco3)nc3nc4ccccc4nc32)c1	–	–	–	–	–
O=C(/C=C/c1cccc([N+](=O)[O-])c1)N1CCOCC1	–	–	–	–	–
COc1ccc(/C(N)=N/O)c(OC)c1	–	–	–	–	–
O=C1N/C(=C\c2ccccc2)c2ccccc21	–	–	–	–	20
CCOc1ccccc1N1CCN(C(=O)c2ccccc2)CC1	·	–	·	–	–
CCN(CC)c1ccc(C=C(c2nnnn2-c2ccc(C)cc2)c2nnnn2-c2ccc(C)cc2)cc1	–	–	–	+	–
Cn1cc(CN2CCN(Cc3ccccc3)CC2)c(-c2cccc(Cl)c2)n1	–	–	–	–	–

High-throughput results from PubChem BioAssay.
